Measured values as given in ChEMBL document CHEMBL4043282, “Discovery of the First Potent, Selective, and Orally Bioavailable Signal Peptide Peptidase-Like 2a (SPPL2a) Inhibitor Displaying Pronounced Immunomodulatory Effects In Vivo” (J Med Chem, 2018).
Active and inactive are the calls of the source. The rule behind the calls is not given here.

Key:
Mus musculus [1] = experiment: Immunomodulatory activity in mouse assessed as reduction in follicular B cells in splenocyte at 3 to 30 mg/kg administered via oral gavage bid at 8 and 16 hrs dosing interval between first and second dose respectively for 11 days measured 16 hrs post last dose on day 12 by flow cytometry; type: functional, organism-based
How it was run: (§1)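 Mice gavaged with compound in 0.5% MC:0.5% Tween or PEG:D5W 3:1. Spleens dissociated in GentleMACS, filtered at 40 μm, ACK red-cell lysis, counted; 1 × 10^6 splenocytes stained 30 min on ice in HBSS/2% FBS/5 mM EDTA with antimouse panels for B-cell subsets (B220, CD21, CD23, IgM, IgD) or dendritic cells (PDCA1, CD11c, MHCII, lineage markers); analyzed on Fortessa flow cytometer.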

Mus musculus [2] = experiment: Immunomodulatory activity in mouse assessed as reduction in transition T1 B cells in splenocyte at 3 to 30 mg/kg administered via oral gavage bid at 8 and 16 hrs dosing interval between first and second dose respectively for 11 days measured 16 hrs post last dose on day 12 by flow cytometry; type: functional, organism-based; how it was run: as §1
[3] = molecular target: T1, Signal peptide peptidase-like 2B (Homo sapiens, UniProt Q8TCT7); experiment: Inhibition of human SPPL2b expressed in human U2OS cells using EGFP-labeled TNFalpha (1 to 76 residues) NTF as substrate after 24 hrs by Hoechst staining based high content imaging assay; type: cell-based
T1 sequence (Q8TCT7 whole entry): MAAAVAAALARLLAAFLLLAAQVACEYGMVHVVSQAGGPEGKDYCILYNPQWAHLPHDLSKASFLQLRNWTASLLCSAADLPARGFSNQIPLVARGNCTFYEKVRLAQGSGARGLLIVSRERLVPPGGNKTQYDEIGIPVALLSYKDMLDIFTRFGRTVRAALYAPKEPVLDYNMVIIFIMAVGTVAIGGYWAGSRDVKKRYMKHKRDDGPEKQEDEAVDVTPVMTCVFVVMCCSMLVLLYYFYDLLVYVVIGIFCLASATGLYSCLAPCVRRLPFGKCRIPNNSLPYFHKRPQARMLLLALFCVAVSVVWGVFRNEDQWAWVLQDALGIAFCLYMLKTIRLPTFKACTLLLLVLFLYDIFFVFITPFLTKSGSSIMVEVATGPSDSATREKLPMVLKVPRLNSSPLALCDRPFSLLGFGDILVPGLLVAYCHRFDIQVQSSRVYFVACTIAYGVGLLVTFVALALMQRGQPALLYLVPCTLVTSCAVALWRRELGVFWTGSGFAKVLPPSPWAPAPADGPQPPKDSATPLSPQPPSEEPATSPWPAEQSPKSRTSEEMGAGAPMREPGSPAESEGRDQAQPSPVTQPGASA
How it was run: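 Stable U-2 OS lines expressing human SPPL2a, SPPL2b or SPP constitutively (mouse SPPL2a line analogous, mouse TNFα(aa1-77)-NTF-EGFP-NLS) with doxycycline-inducible EGFP substrate. 3000 cells/well, 3−4 h, then 11-point inhibitor 100 μM to 1 nM, 0.9% DMSO, 5 μg/mL doxycycline, 24 h 37 °C. PFA fixed, Hoechst nuclei; nuclear minus cytoplasmic EGFP intensity; inhibition vs 0.5 μM reference and DMSO; IC50 by nonlinear regression.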

Salmonella typhimurium = experiment: Genotoxicity in Salmonella typhimurium by Ames test; type: toxicity; details: salmonella enterica subsp. enterica serovar typhimurium
Mus musculus [4] = experiment: In vivo inhibition of SPPL2a in mouse assessed as accumulation of CD74/p8 in splenocyte lysate at 40 mg/kg administered via oral gavage as single dose measured 16 hrs post dose by Western blot method; type: functional, organism-based
How it was run: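 Mice gavaged in 0.5% MC:0.5% Tween or PEG:D5W 3:1. Spleens dissociated, red cells lysed with ACK, 1 × 10^6 cells lysed with protease inhibitors; 18 μg lysate on 10% gel, blotted, CD74 full length and p8 detected with rat anti-mouse CD74 In-1 and Alexa488 anti-rat IgG, LiCor scan; p8/full-length ratio expressed as percent of reference compound ratio.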

[5] = Total concentration in Lewis rat blood at 30 mg/kg, po bid after 24 hrs by LC/MS/MS analysis; type: ADME, organism-based; details: read-out: Drug uptake
Mus musculus [6] = experiment: Immunomodulatory activity in mouse assessed as reduction in total B cells in splenocyte administered via oral gavage bid at 8 and 16 hrs dosing interval between first and second dose respectively for 11 days measured 16 hrs post last dose on day 12 by B220 staining based flow cytometry; type: functional, cell-based
[7] = molecular target: T2, Signal peptide peptidase-like 2A (Mus musculus) (UniProt Q9JJF9); details: 2 uM
T2 sequence (whole entry): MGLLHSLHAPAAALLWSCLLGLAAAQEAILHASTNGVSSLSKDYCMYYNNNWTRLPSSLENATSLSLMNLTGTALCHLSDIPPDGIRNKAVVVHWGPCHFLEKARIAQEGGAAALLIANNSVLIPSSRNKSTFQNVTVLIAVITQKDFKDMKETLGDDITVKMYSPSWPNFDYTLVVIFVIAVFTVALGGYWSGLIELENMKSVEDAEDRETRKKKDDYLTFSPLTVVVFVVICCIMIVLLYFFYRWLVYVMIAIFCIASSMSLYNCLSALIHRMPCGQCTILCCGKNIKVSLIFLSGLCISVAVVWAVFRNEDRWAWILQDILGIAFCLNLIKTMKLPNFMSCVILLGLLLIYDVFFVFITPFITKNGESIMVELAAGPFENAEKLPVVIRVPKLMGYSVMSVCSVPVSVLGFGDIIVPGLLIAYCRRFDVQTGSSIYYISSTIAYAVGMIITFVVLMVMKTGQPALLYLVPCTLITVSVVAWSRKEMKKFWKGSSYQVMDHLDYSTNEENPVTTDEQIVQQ

[8] = Drug uptake in mouse spleen at 10 mg/kg, po administered as single dose after 4 hrs by LC/MS/MS analysis; type: ADME, organism-based; details: read-out: Drug uptake
[9] = Drug uptake in mouse spleen at 30 mg/kg, po administered as single dose after 4 hrs by LC/MS/MS analysis; type: ADME, organism-based; details: read-out: Drug uptake
[10] = Total plasma concentration in mouse at 10 mg/kg, po administered as single dose after 4 hrs by LC/MS/MS analysis; type: ADME, organism-based
Mus musculus [11] = experiment: In vivo inhibition of mouse gamma-secretase assessed as effect on Hes1 mRNA level in jejunum up to 100 mg/kg, po administered as single dose by RT-PCR method; type: organism-based
How it was run: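 Thymus and jejunum excised into RNALater, 4 °C overnight, washed, frozen at −80 °C; total RNA from 10 mg tissue by MagNA Pure LC; Hes1 measured by TaqMan real-time PCR; significance by two-tailed heteroscedastic Student's t-test.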

[12] = Half life in Balb/c mouse at 5 mg/kg, iv by LC/MS/MS analysis; type: ADME, organism-based; details: in vivo
[13] = molecular target: T3, Signal peptide peptidase-like 2A (Mus musculus, UniProt Q9JJF9); experiment: Inhibition of SPPL2a in mouse whole blood assessed as increase in CD74/p8 accumulation after 5.5 hrs by Western bot method
T3 sequence (Q9JJF9 whole entry): T2 sequence (whole entry)
How it was run: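 Mouse whole blood (200 μL) with compound from 20× stock, 0.5% DMSO final, 5.5 h at 37 °C, 5% CO2 with rotation. RBC lysis, washes, lysis in Tris pH 6.8/Triton/deoxycholate buffer; Western blot with rat anti-mouse CD74 (In-1); p8 band intensity normalized to CD74 full-length/β-actin for dose response.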

| IC50 [3] | concentration at 24 h [5] | inhibition [7] | concentration at 4 h [8] | concentration at 4 h [9] | concentration at 4 h [10] | half-life [12] | IC50 [13] | Compound | Activity (Mus musculus [1]) | Activity (Mus musculus [2]) | Activity (Salmonella typhimurium) | inhibition (Mus musculus [4]) | Activity (Mus musculus [6]) | Activity (Mus musculus [11]) |
| --- | --- | --- | --- | --- | --- | --- | --- | --- | --- | --- | --- | --- | --- | --- |
| 430 nM | 3560 nM | inactive | – | – | – | – | – | Cc1ncc(F)cc1NC(=O)C[C@H](C(=O)N[C@@H]1C(=O)N2CC3(CC3)CN2C(=O)c2ccccc21)C1CC1 | Active | Active | Non-Toxic | Active | Dose-dependent effect | – |
| – | – | – | 127 nM | 434 nM | 57 nM | 42 min | 550 nM | Cc1ccccc1NC(=O)C[C@@H](C)C(=O)N[C@@H]1C(=O)N2CCCN2Cc2ccccc21 | – | – | – | – | – | Non-Toxic |
